Results published in the EternaBench riboswitch data.

Tested on: MS2 coat protein
Experiment: apparent Kd, MS2 coat protein; higher = weaker binding; RNA-MaP array; FMN 200 µM where present
In short: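 Designs were transcribed by stalled E. coli RNA polymerase on Illumina sequencing-chip clusters. They were titrated with SNAP-549-labelled MS2 coat protein from 0.7 or 1.5 nM, doubling to 3 µM, in 100 mM Tris-HCl pH 7.5, 80 mM KCl, 4 mM MgCl2, BSA, DTT, yeast tRNA and Tween-20, without and then with constant ligand. The apparent Kd is the median of filtered per-cluster fits after normalisation of green signal to red-channel RNA signal and control-cluster median Fmax.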

[1] = designed as: OFF switch for flavin mononucleotide, no ligand
[2] = ligand present: flavin mononucleotide, designed as: OFF switch for flavin mononucleotide
[3] = designed as: ON switch for flavin mononucleotide, no ligand
[4] = ligand present: flavin mononucleotide, designed as: ON switch for flavin mononucleotide

Sequence: AGCUGGUUAGGAUAUACAUGAGGAUCACCCAUGUUAAAAAAAAAAAAAAGAUUAAAGUGUAGAAGGGAUUAGUA
- apparent Kd [1]: 40.4 nM
- apparent Kd [2]: 37.1 nM

Sequence: UGGUACUAGGGAGGAUAUGGGAAGAUACAUGAGGAUCACCCAUGUUUAAGAAUGCCGAGAGGCAACUAGAAGGCCCUAGUAUCU
- apparent Kd [3]: 382 nM
- apparent Kd [4]: 18.9 nM

Sequence: CAAGAUGUCUGGUAAUUGCGUACACAGGAUAUGGAUUGUUACAUGAGGAUCACCCAUGUUUCCUUUCAGAAGGGUGUAUCAUGU
- apparent Kd [3]: 208 nM
- apparent Kd [4]: 20.5 nM

Sequence: AAUUAUUUACAGAAGGAGUAAGAUUAUGUAUUACUAGGAUAUGUUCACAUGAGGAUCACCCAUGUACUAGUAGGUUUUUUAUGU
- apparent Kd [1]: 6.96 nM
- apparent Kd [2]: 7.66 nM

Sequence: GGGAUGUCAGGAUAUCCAAAAGUCUGCCAAUACAGCAGACAGGAGAAGGGACAUGAGGAUCACCCAUGUAAAGA
- apparent Kd [1]: 39.5 nM
- apparent Kd [2]: 107 nM

Sequence: GUGUGCUGAGGAUAUACAUAGGAAGAGAAGAGAAGAGAAGGACAUGAGGAUCACCCAUGUAGAAGGCAGAGUGU
- apparent Kd [1]: 28.2 nM
- apparent Kd [2]: 33.3 nM

Sequence: AAACAUGUCCGAGGAUAUCUGGAAACAUUUCCAAGAGAAGGCGGACAUGAGGAUCACCCAUGUCUCUCCUCAUCAAAUCCAAAU
- apparent Kd [1]: 9.18 nM
- apparent Kd [2]: 88.9 nM

Sequence: UUAAAUCAUGUAGGAUAUGCAUGGCGAAGCUACGCAGAAGGACAUGAGGAUCACCCAUGUUAUAGCUUCCCAGUUCGGAGGCAA
- apparent Kd [1]: 63.8 nM
- apparent Kd [2]: 230 nM

Sequence: ACAUGAUUCAAGAAGGAUGUAUUUGAUUUGAUCAUAGGAUAUUGUUAUUUUGUUUACUCUAAUAACAUGAGGAUCACCCAUGUA
- apparent Kd [3]: 14.4 nM
- apparent Kd [4]: 10.4 nM

Sequence: ACAUGAGGAUCACCCAUGUAUAGAAUUGAAUGUUAAGAUACGUAGGAUAUCGAGUUUAGUAUGAUCGAGAAGGACGAUCUGAUA
- apparent Kd [3]: 19.8 nM
- apparent Kd [4]: 13.6 nM

Sequence: AACUCACAUGAGGAUCACCCAUGUGAGGAUAUGAUACUAUGUACUUCGGUACAUAGUAUCAGAAGGCAUGUGGA
- apparent Kd [1]: 14.4 nM
- apparent Kd [2]: 18.9 nM

Sequence: CAAAGUUGGUAAGGAUAUCCCACAUUAUUCUGGCCCGUGCAAGCUACAUGAGGAUCACCCAUGUGGGAGAAGGUGCGUUAAAGA
- apparent Kd [1]: 22 nM
- apparent Kd [2]: 33.7 nM

Sequence: ACUGAAGUCACAGGAUAUCAUAUGUCGGCACAUUGAGAAGGGUGACUGGGCUACAUGAGGAUCACCCAUGUGCCGUCGUAACAA
- apparent Kd [3]: 104 nM
- apparent Kd [4]: 80.4 nM

Sequence: GAAUAAUUGAUCCAAUAUAACAACAUGAGGAUCACCCAUGUGCAGGAUAUCGUAUUUAUUAUAUACGAGAAGGGCAAGAACUGU
- apparent Kd [1]: 343 nM
- apparent Kd [2]: 475 nM

Sequence: UGAGCAAGAGGAUAUACAAGGCGACCGUGAGGUCGAGGGUUACAUGAGGAUCACCCAUGUAGAAGGCUUGUUCU
- apparent Kd [1]: 37.1 nM
- apparent Kd [2]: 323 nM

Sequence: AAGCCUAAUGAGAAGGUGUGUAUAAAUUAUAUACAAGGAUAUCGGUCAAGCAUGAAAACAUGAGGAUCACCCAUGUUAAGGCUU
- apparent Kd [3]: 5.82 nM
- apparent Kd [4]: 5.51 nM

Sequence: ACAAAAGUUGAUCCUCGCUACAUGAGGAUCACCCAUGUAAUGGAGGAUAUGCAGCAACAAAACUCGCAGAAGGCCAUUUGCUGG
- apparent Kd [1]: 52.5 nM
- apparent Kd [2]: 30.5 nM

Sequence: GGGCCCGGAGGAUAUACAAUGGGCUCGGGAAACUGGGUCUUACAUGAGGAUCACCCAUGUAGAAGGCCGGGCCC
- apparent Kd [1]: 18.9 nM
- apparent Kd [2]: 23.4 nM

Sequence: GGACAUUUACAGAAGGGCAAUUUAUUUAUUGAUUAUUUAGUUCUGUUUUGCAGGAUAUGUUUUACAUGAGGAUCACCCAUGUCC
- apparent Kd [3]: 66.8 nM
- apparent Kd [4]: 36.2 nM

Sequence: AGUCCUGAUGUUAGGAUAUGCAACUAGCCAUUGUAGCAGAAGGAACAUGAGGAUCACCCAUGUACAAAGACCCA
- apparent Kd [1]: 30.1 nM
- apparent Kd [2]: 55.4 nM

Sequence: GGGUACAUCGGAGGAUAUCAUGUAAAUACAUGAGGAUCACCCAUGUCGAUGGAGACAUCGGAGAUUGAGAAGGCCGAUGUAACG
- apparent Kd [3]: 183 nM
- apparent Kd [4]: 9.47 nM

Sequence: GCGAAGAACGAGAAGGCCACUACAUGAGGAUCACCCAUGUCGUGGAGUAUUGGAGGAUAUCGUUAGGCGUCUCAUGAGGACAUA
- apparent Kd [1]: 5.26 nM
- apparent Kd [2]: 5.69 nM

Sequence: ACAUGAGGAUCACCCAUGUUAUCUGGGACUUCAAUUAUUUCUAGAAGGCUGUUUACUUGUUAGUCAGAGGAUAUAGAAUUAAAU
- apparent Kd [1]: 31.1 nM
- apparent Kd [2]: 32.3 nM

Sequence: AAAUUAAGAAGAGGAUAUUGACAUGAGGAUCACCCAUGUAUUUGGGAAUGUUUACUGAAUUCUUACAAGAAGGUUUACGAACUU
- apparent Kd [1]: 157 nM
- apparent Kd [2]: 99.7 nM

Sequence: CGCUAAGAUGGGUUUAAUGGAGCAUAGGAUAUGCUUGUACAUGAGGAUCACCCAUGUAAUAUUGUGCAGAAGGGUGCAUUUGCG
- apparent Kd [3]: 126 nM
- apparent Kd [4]: 75.1 nM

Sequence: CUUUAGUGAGGAUAUUAGUAGUAAUACAAUAGUAUUACUACUGAGAAGGCACAUGAGGAUCACCCAUGUUCCUC
- apparent Kd [1]: 27.8 nM
- apparent Kd [2]: 292 nM

Sequence: ACAAGAGCGGAAGGAUAUUUUACAUGAGGAUCACCCAUGUAAUAAAUGAGGAUCACGGAUGUAGUAAAGAAGGUCCGGAUAAGA
- apparent Kd [1]: 26.1 nM
- apparent Kd [2]: 32.8 nM

Sequence: GGAUAGGACAGAGGAUAUACGUGCUAGAGAUACUAGCCAAAUUUCCUCACAUGAGGAUCACCCAUGUAGAAGGCUGUCCUAUCG
- apparent Kd [1]: 6.86 nM
- apparent Kd [2]: 84.5 nM

Sequence: AUUGAUAUUGAGGAUAUGCUUUUAUUUGUUCUUGCAGAAGGCGAUACAUGAGGAUCACCCAUGUUUAUGGAAGU
- apparent Kd [1]: 40.8 nM
- apparent Kd [2]: 48 nM

Sequence: GUGCCGUUGGCUCGACGACCGCUGCAGGAUAUCACAUGAGGAUCACCCAUGUGACUCUGCCCAUGUGAGAAGGGCGGCUGUGUG
- apparent Kd [1]: 18.9 nM
- apparent Kd [2]: 34.7 nM

Sequence: CACGUCCUCACAGGAUAUGCUGGACUUUGUCCAGCAGAAGGGUGAAAACAUGAGGAUCACCCAUGUAGGACGUGUAUAUUUAAU
- apparent Kd [3]: 1020 nM
- apparent Kd [4]: 125 nM

Sequence: CCCAGUUAUCUAGGAUAUUGUACAUGAGGAUCACCCAUGUAAUAAAUGAGGAUUUCGGGUGUCUACAAGAAGGAGAGGAUAGGC
- apparent Kd [1]: 28.6 nM
- apparent Kd [2]: 26.1 nM

Sequence: AUUUCAAUUGUUUACAUGAGGAUCACCCAUGUCAUAAGUCAUGAGGAUAUGGUAUUGUAGUUAUUCCAGAAGGCAUAUAGCUUA
- apparent Kd [3]: 38.5 nM
- apparent Kd [4]: 14.4 nM

Sequence: UCUGCCGCCGUGAGGAUAUGCCCGCGAAAACGCGGGCAGAAGGCACAUGAGGAUCACCCAUGUCCCGCGGUUUU
- apparent Kd [1]: 16.1 nM
- apparent Kd [2]: 36.7 nM

Sequence: AAUAUAAAGCAGAAGGCCUUAUUACAUGAGGAUCACCCAUGUAAUCGUGGGAGGAUAUGCAUGAUACAACUACGUAUCGUAGCA
- apparent Kd [3]: 9.33 nM
- apparent Kd [4]: 5.19 nM

Sequence: AAACAUGUCCGAGGAUAUCUGAGAUCAUUUUCAAGAGAAGGCGGACAUGAGGAUCACCCAUGUCUCUCCUCAUCAACUCCAAAU
- apparent Kd [1]: 18.8 nM
- apparent Kd [2]: 136 nM

Sequence: UGGUAACAUGAGGAUCACCCAUGUCAGGAUAUCAGUAAGAAGAGAUUAGAGUAGAAUAUGAGAAGGGACUAUAG
- apparent Kd [1]: 36.7 nM
- apparent Kd [2]: 30.4 nM

Sequence: AUAAGUCGAGGAUAUACGGGAUGCUAGCGAAAGCUAGCAUAACAUGAGGAUCACCCAUGUAGAAGGCGACAAUA
- apparent Kd [1]: 56.2 nM
- apparent Kd [2]: 104 nM

Sequence: ACAGUAUAUGUAGGAUAUCGUUGGUUAGAUAGGCGAGAAGGGCAUAGUACAUGAGGAUCACCCAUGUGUUGGUCCUCGCAGAAA
- apparent Kd [1]: 454 nM
- apparent Kd [2]: 237 nM

Sequence: GCAAGGCAUGUAGGAUAUCGAGCUCAAAGAGCUCGAGAAGGACAUGAGGAUCACCCAUGUGCUCACAGACAGUGAGCGCCAUGC
- apparent Kd [1]: 35.4 nM
- apparent Kd [2]: 114 nM

Sequence: CUAUGCGGAAUAGGAUAUUCGCUCAUGAGGAUAGAAGAAGGGUUACAUGAGGAUCACCCAUGUAUGCACAUGAGGAUCCCUUAG
- apparent Kd [1]: 134 nM
- apparent Kd [2]: 150 nM

Sequence: GACAUACAUGAGGAUCACCCAUGUUCAAACGAACAAGGAUAUGUGUGGAAACCAUACUAUACAGAAGGUGUCUGUC
- apparent Kd [3]: 81.7 nM
- apparent Kd [4]: 97.7 nM

Sequence: GUCGACCUAUUCGUCAGACUCUCACAGGAUAUACGAUACACAUGAGGAUCACCCAUGUAGAUAACGUAGAAGGGUGAUUCCGGU
- apparent Kd [3]: 66.7 nM
- apparent Kd [4]: 27.7 nM

Sequence: GUGAACCGUAGGUCGCUGGCUGCACAGGAUAUGAAGGCGUACAUGAGGAUCACCCAUGUUCCCUAUCAGAAGGGUGACAGGAAA
- apparent Kd [3]: 14.8 nM
- apparent Kd [4]: 8.85 nM

Sequence: UGGGAUGGCUAGAAGGCUCCGUAUACUAAAGGGAGAGGAUAUGGCACAUGAGGAUCACCCAUGUGUACCUGUAGGUGAUCCACA
- apparent Kd [1]: 276 nM
- apparent Kd [2]: 70 nM

Sequence: CCGGAAACGGGUAGCCUGACAUGAGGAUCACCCAUGUGAUCCAAGGAUAUGGAUCCUAAUUGGAUCCAGAAGGUGGUUGGCUAC
- apparent Kd [3]: 76.7 nM
- apparent Kd [4]: 1200 nM

Sequence: GGAUCCAACACAGGAUAUGCUGGACUUUGUCCAGCAGAAGGGUGAAGGACAUGAGGAUCACCCAUGUGGAUCCAUAUAUUUAAU
- apparent Kd [3]: 324 nM
- apparent Kd [4]: 27.8 nM

Sequence: UUCGUGCAGCUUUGCUGUACGCGUACAUGAGGAUCACCCAUGUAGGAUAUGGUACGCGUUGCGUGCUAGAAGGAUAUGGAGAGG
- apparent Kd [1]: 18.4 nM
- apparent Kd [2]: 22.9 nM
